High-throughput results as filed in PubChem BioAssay.
In the library only some 2.1% were active in any assay of this set; here they are far more common.
NOD2 RIPK2 PPI = inhibitors of human NOD2-RIPK2 interaction; O43353; inhibition, % at 4.98 µM; CHO BLA complementation NOD2-RIPK2, CCF4 ratio; actives 0.38% (n = 360,000); in the data active = inhibition above about 21%;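 note: 0% = vehicle only and 100% = reference blocker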
Target sequence (O43353 whole entry, looked up): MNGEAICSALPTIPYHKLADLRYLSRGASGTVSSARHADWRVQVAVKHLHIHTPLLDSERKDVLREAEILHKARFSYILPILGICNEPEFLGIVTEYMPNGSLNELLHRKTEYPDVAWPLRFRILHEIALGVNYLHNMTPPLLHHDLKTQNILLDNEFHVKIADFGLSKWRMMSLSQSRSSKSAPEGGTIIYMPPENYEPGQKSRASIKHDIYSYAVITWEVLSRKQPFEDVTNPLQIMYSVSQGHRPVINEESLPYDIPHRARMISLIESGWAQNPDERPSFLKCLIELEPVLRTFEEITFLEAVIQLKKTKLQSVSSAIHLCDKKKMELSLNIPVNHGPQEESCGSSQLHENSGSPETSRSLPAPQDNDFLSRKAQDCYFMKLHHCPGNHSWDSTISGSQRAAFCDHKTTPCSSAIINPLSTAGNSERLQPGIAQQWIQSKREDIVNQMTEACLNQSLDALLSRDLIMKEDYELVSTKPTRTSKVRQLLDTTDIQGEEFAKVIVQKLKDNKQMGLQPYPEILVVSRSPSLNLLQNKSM
beta cell repl = MIN6 beta-cell proliferation induction. MIN6 cells proliferation, ATPlite luminescence, 48 h; cells starved in 0.2% serum; 100% = growth in 10% serum. proliferation, % at 10 µM. actives 0.29% (n = 330,000);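 active = compounds whose signal lies at least 3.5 SD above the mean of all wells on their plate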;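 note: 0% = DMSO-treated cells in low-serum medium and 100% = 10% serum control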
MC4R antagonist = human MC4R antagonism in cAMP assay | P32245 | MC4R-expressing cells, MTII-stimulated cAMP, LANCE TR-FRET | inhibition, % at 6.5 µM | actives 0.48% (n = 360,000) | AID 540295;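 active = inhibition above its plate's cutoff, the mean of tested wells on that plate plus 3 SD, cut at about 29% in these data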;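 note: 0% = Melanotan II alone and 100% = Melanotan II plus saturating MCL0020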
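System – human MC4R-expressing U2OS cells · Also added – Melanotan II · Dosing – one concentration, 6.5 µM nominal · Timing – 30-min compound, 1-h challenge, 1-h detection, room temperature · Measured by – Eu-cAMP/anti-cAMP TR-FRET, emission 671 nm · Replicates – singlicate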
TLR4-MyD88 BLA = blocks binding of human TLR4 to MyD88; inhibition, % at 8.4 µM; HeLa CL3-4 TLR4/MyD88 BLA complementation, FRET ratio; actives 0.18% (n = 200,000); O00206+Q99836; in the data active = inhibition above about 25%;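 note: 0% = vehicle and 100% = reference inhibitor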
MC4R ag barr = human MC4R agonism via beta-arrestin | P32245 | U2OS MC4R beta-arrestin complementation, luminescence; percent of melanotan II response, DMSO zero | activation, % at 8.9 µM | actives 0.98% (n = 360,000);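 active = activation above a per-plate cutoff, the mean activation of sample wells on that plate plus 3 SD, cut at about 8% in these data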
TLR9-MyD88 block = inhibitors of human TLR9-MyD88 binding; Q9NR96+Q99836; CHO BLA complementation TLR9-MyD88, CCF4 FRET ratio; inhibition, % at 4.98 µM; actives 0.21% (n = 340,000); AID 504734;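 active = inhibition above the mean over all tested compounds plus 3 SD, cut at about 21% in these data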;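 note: 0% = DMSO only wells and 100% = clavulanate BLA inhibitor control wells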
U2OS cAMP counter = U2OS forskolin cAMP inhibition counter-screen | parental U2OS, LANCE TR-FRET | inhibition, % at 6.5 µM | actives 26% (n = 1,600) | shares compounds with MC4R antagonist | AID 602193;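 active = mean inhibition over triplicates above the low-control well mean plus 3 SD, set per campaign, cut at about 13% in these data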;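 note: signal is single emission at 671 nm which falls as cellular cAMP rises; 0% = forskolin-stimulated wells and 100% = buffer without forskolin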
MC4R cAMP antag = human MC4R cAMP antagonism confirmation | AID 602195 | shares compounds with MC4R antagonist | actives 27% (n = 1,600) | MC4R-expressing cells, MTII-stimulated cAMP, TR-FRET | inhibition, % at 6.5 µM; in the data active = inhibition above about 29%;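 note: 0% = agonist stimulated wells alone and 100% = agonist stimulated wells plus saturating reference antagonist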
The depositor's hits bear a star; . = no result given.

SMILES	NOD2 RIPK2 PPI	beta cell repl	MC4R antagonist	TLR4-MyD88 BLA	MC4R ag barr	TLR9-MyD88 block	U2OS cAMP counter	MC4R cAMP antag
O=C(/C=C/c1ccco1)OCc1nnc(-c2ccc(Cl)cc2)o1	-3.8	2.5	31.6*	13.0	-2.1	-2.3	0.5	-8.2
COc1cc(OC)cc(C(=O)Nc2ccc(-c3nc4ccccc4o3)cc2)c1	-14.7	-3.1	4.8	-9.5	7.5	3.4	.	.
Cc1c(NC(=S)N/C(=N/S(=O)(=O)c2ccccc2)c2ccccc2)c(=O)n(-c2ccccc2)n1C	-8.3	1.6	29.6*	.	-0.3	-5.3	-1.1	-0.7
CN(C(=O)COC(=O)c1nc(Cl)c(Cl)c(Cl)c1Cl)C1CCS(=O)(=O)C1 (configuration not stated)	14.7	.	43.2*	-0.1	-1.8	19.1	14.8*	37.7*
S=c1[nH]nc(C(c2ccccc2)C2CCCCC2)o1 (configuration not stated)	-13.5	-0.8	29.6*	.	-0.2	0.2	2.3	2.3
CC1CCN(S(=O)(=O)c2cnc(Cl)c(Br)c2)CC1	0.5	-4.5	40.9*	6.0	-0.4	-0.8	15.2*	41.0*
Cc1nn(-c2ccc(Cl)cc2)c(NC(=O)C(C)C)c(-c2ccccc2)c1=O	2.9	-3.4	8.9	.	1.6	1.5	.	.
c1ccc2c3c(c(CN4CCCC4)cc2c1)COC3	-14.0	1.3	30.2*	-14.5	0.0	-1.3	1.1	-17.8
CC(C)CNC(=O)c1cccc(NC(=O)c2ccc(Cl)c([N+](=O)[O-])c2)c1	-13.8	-2.9	31.5*	-19.1	1.6	2.5	10.5	14.9
COc1ccc(NC(=O)Nc2ccon2)cc1OC	-4.8	4.2	0.4	.	-3.2	7.1	.	.
CC1(C)CC2CC(C)(CN2C(=O)COC(=O)c2cccc(O)c2)C1 (configuration not stated)	3.5	4.1	-3.2	.	-2.0	-7.1	.	.
CCOCCOC(=O)COc1ccc2c(=O)c(Oc3ccc(OC)cc3)coc2c1	-3.9	-6.0	29.1*	.	-1.0	-8.4	24.4*	28.2
O=C(CN1C(=O)c2cccc3cccc(c23)C1=O)NCCN1CCOCC1	1.9	-0.9	1.9	4.2	-4.4	-17.6	.	.
COc1cc(C(=O)Nc2nc(-c3cc(C)ccc3C)c(C)s2)ccc1OCC(=O)Nc1ccc(F)cc1	-3.1	-3.1	6.8	-19.4	-1.8	1.9	.	.
CCN(CCN(C)C)C(=O)C1CCN(S(=O)(=O)c2c(C)noc2/C=C/c2ccccc2F)CC1	-3.2	-7.5	1.3	.	-0.1	-12.2	.	.
CC1=C(C(=O)N(C)C)CC(CC(=O)NCCCCc2ccccc2)C(=O)N1CCCN1CCCC1=O (configuration not stated)	0.9	.	14.0	.	1.1	6.8	.	.
O=C(CSc1ccccc1Cl)NC1CCCc2ccccc21 (configuration not stated)	-11.3	0.0	3.9	-8.5	-0.8	6.8	.	.
Cc1cc(SCC(=O)N/N=C/c2ccco2)nc2ccccc12	-9.1	-4.5	29.1*	-9.4	0.6	.	-3.2	-5.9
Cc1c(N=C2SCC(=O)N2/N=C/c2ccccc2Cl)c(=O)n(-c2ccccc2)n1C	-41.8	0.1	-1.6	1.8	0.4	-6.5	.	.
CC(C)C(CO)NC(=O)CC(=O)NC(CO)C(C)C (configuration not stated)	-11.4	-0.4	29.9*	-0.3	1.3	-8.2	-1.0	-9.6
C=CCOn1c(=O)c(-c2ccccc2)[n+]([O-])c2ccccc21	-6.6	-2.2	5.1	9.3	-2.5	2.6	.	.
COc1ccccc1N1CCN(C(=O)CCCNC(=O)Cn2cnc3sc(C)c(C)c3c2=O)CC1	-10.8	1.2	32.9*	.	1.3	-4.8	0.5	-2.4
O=C1CC(SC(=Nc2ccccc2)Nc2ccccc2)C(=O)N1c1cccc(Cl)c1 (configuration not stated)	-4.1	-4.4	16.7	16.5	-0.2	-5.0	.	.
CC(=O)Nc1ccc(-c2csc(N/N=C\c3ccncc3)n2)cc1	-8.2	-6.2	-5.8	.	-2.7	.	.	.
COc1cc(NC(=O)c2cccc3c(-c4cnn(C)c4)coc23)cc(OC)c1OC	3.6	.	46.1*	.	-0.6	.	-1.3	10.6
SMILES	NOD2 RIPK2 PPI	beta cell repl	MC4R antagonist	TLR4-MyD88 BLA	MC4R ag barr	TLR9-MyD88 block	U2OS cAMP counter	MC4R cAMP antag
O=C(Cc1ccc(Cl)cc1)N/N=C1\CCCc2ccccc21	-7.6	-1.1	6.5	-8.2	1.6	-4.0	.	.
COc1cccc(C(c2sc3nc(C)nn3c2O)N2CCc3ccccc3C2)c1 (configuration not stated)	3.7	-2.5	32.7*	-3.1	0.8	-11.6	-0.1	-8.0
CCOC(=O)c1c(-c2ccccc2)csc1NC(=O)COc1ccc2c(C)cc(=O)oc2c1	-1.0	0.0	29.7*	-9.0	-0.3	-2.9	1.2	1.1
CCCCCNC(=O)C(c1ccc(C(F)(F)F)cc1)n1c(=O)c(-c2ccco2)nc2ccccc21 (configuration not stated)	-15.8	.	.	.	.	.	.	.
Cc1ccc(-c2cc(C(=O)O)c3ccccc3n2)s1	3.3	-3.1	2.4	.	-1.6	1.7	.	.
CCOC(=O)c1sc(NC(=O)CCc2ccc(OC)cc2)nc1C	-2.1	0.0	49.9*	.	1.6	0.9	0.6	15.6
COc1ccc(N2CCN(C(=O)Nc3ccccc3Cl)CC2)cc1	-5.9	-1.1	36.8*	-0.9	2.0	5.0	-1.1	4.5
COC(=O)c1cn(NC(=O)c2ccccc2[N+](=O)[O-])c(=O)c2ccccc12	-1.8	-2.9	12.3	-0.8	0.1	3.3	.	.
O=C1OCCC1Sc1nc2ccccc2n1Cc1ccccc1 (configuration not stated)	-2.6	0.0	30.0*	17.2	-1.9	2.5	10.0	36.9*
COC(=O)[C@H](Cc1ccccc1)NC(=O)NCCc1ccc(F)cc1	-4.5	-3.3	28.9*	.	-1.2	.	32.1*	34.6*
N#C/C(=C\c1ccco1)c1nc2ccccc2s1	0.9	-3.4	5.7	-0.4	3.7	-5.8	.	.
CCc1cc2ccc(OC)cc2nc1SCC(=O)N1CCN(C(=O)c2ccco2)CC1	12.0	0.1	33.6*	.	-1.1	-1.4	1.7	18.4
COCC(=O)Nc1cc(Cl)c(OC)cc1OC	-9.2	-1.1	4.4	-3.3	-0.8	-0.9	.	.
COc1cc2c(cc1NC(=O)CN1C(=O)NC3(CCc4ccccc43)C1=O)oc1ccccc12 (configuration not stated)	-1.4	-5.0	44.5*	6.9	-0.3	10.6	2.3	26.6
COc1ccc(CNC(=O)c2ccc(-c3ccc(F)c(F)c3)c3ccoc23)cc1OC	-7.4	.	39.6*	.	1.2	.	-4.9	3.5
